Test results from ChEMBL document CHEMBL3774372, “Design, physico-chemical properties and biological evaluation of some new N-[(phenoxy)alkyl]- and N-{2-[2-(phenoxy)ethoxy]ethyl}aminoalkanols as anticonvulsant agents” (Bioorg Med Chem, 2016).
Activity calls are given as the source filed them.

Legend:
[1] = target: Muscarinic acetylcholine receptor M5 (Homo sapiens) (UniProt P08912); experiment: Displacement of [3H]4-DAMP from human recombinant muscarinic M5 receptor expressed in CHO cells at 10^-5 M; assay type: cell-based
Procedure, shortened: (§1)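 Radioligand binding screen run at a single test concentration of 10^-5 M. Each target used its stated receptor source (human recombinant CHO or HEK-293 cells, endogenous cell lines, or rat tissue membranes) with the listed radioligand.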

[2] = target: Histamine H1 receptor (Homo sapiens) (UniProt P35367); experiment: Displacement of [3H]pyrilamine from human recombinant histamine H1 receptor expressed in HEK293 cells at 10^-5 M; assay type: cell-based
Procedure, shortened: (§2)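 Radioligand displacement screen with the test agent at a single 10^-5 M concentration; receptor source and radioligand per target as tabulated (recombinant human cell lines or rat cerebral cortex/urinary bladder).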

[3] = target: Adenosine receptor A2a (Homo sapiens) (UniProt P29274); experiment: Displacement of [3H]CGS 21680 from human recombinant adenosine A2a receptor expressed in HEK293 cells at 10^-5 M; assay type: cell-based; procedure, shortened: as §1
[4] = species: Rattus norvegicus; experiment: Displacement of […] from rat cerebral cortex GABA-gated chloride channel at 10^-5 M; assay type: tissue-based; procedure, shortened: as §1
[5] = target: 5-hydroxytryptamine receptor 2B (Homo sapiens, UniProt P41595); experiment: Displacement of [125I](+/-)DOI from human recombinant 5-HT2B receptor expressed in CHO cells at 10^-5 M; assay type: cell-based
[6] = target: D(4) dopamine receptor (Homo sapiens) (UniProt P21917); experiment: Displacement of [3H]methylspiperone from human recombinant Dopamine D4.4 receptor expressed in CHO cells at 10^-5 M; assay type: cell-based; procedure, shortened: as §2
[7] = target: Sodium-dependent dopamine transporter (Homo sapiens) (UniProt Q01959); experiment: Displacement of [3H]BTCP from human recombinant dopamine transporter expressed in CHO cells at 10^-5 M; assay type: cell-based; procedure, shortened: as §1
[8] = target: Beta-1 adrenergic receptor (Homo sapiens) (UniProt P08588); experiment: Displacement of [3H](-)CGP12177 from human recombinant Beta-1 adrenergic receptor expressed in HEK293 cells at 10^-5 M; assay type: cell-based; procedure, shortened: as §1
[9] = target: D(2) dopamine receptor (Homo sapiens) (UniProt P14416); experiment: Displacement of [3H]methylspiperone from human recombinant Dopamine D2S receptor expressed in HEK293 cells at 10^-5 M; assay type: cell-based; procedure, shortened: as §2
[10] = target: Muscarinic acetylcholine receptor M1 (Homo sapiens) (UniProt P11229); experiment: Displacement of [3H]pirenzepine from human recombinant muscarinic M1 receptor expressed in CHO cells at 10^-5 M; assay type: cell-based; procedure, shortened: as §2
[11] = target: Nociceptin receptor (Homo sapiens) (UniProt P41146); experiment: Displacement of [3H]nociceptin from human recombinant Nociceptin receptor expressed in HEK293 cells at 10^-5 M; assay type: cell-based; procedure, shortened: as §2
[12] = system: Mus musculus; experiment: Anticonvulsant activity in mouse assessed as protection against maximal electric shock-induced seizures at 30 mg/kg, ip measured after 0.5 hrs; assay type: functional, organism-based
Procedure, shortened: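 Mice dosed ip with suspension in 0.5% methylcellulose; maximal electroshock applied at the listed time after dosing. Protection = abolition of hindlimb tonic extension component of seizure; reported as animals protected/animals tested.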

[13] = species: Rattus norvegicus; experiment: Displacement of [35S]dATPalpha S from rat cerebral cortex P2Y receptor at 10^-5 M; assay type: tissue-based; procedure, shortened: as §1
[14] = species: Rattus norvegicus; experiment: Displacement of [3H]TCP from rat cerebral cortex PCP receptor at 10^-5 M; assay type: tissue-based; procedure, shortened: as §2
[15] = target: Translocator protein (Rattus norvegicus) (UniProt P16257); experiment: Displacement of [3H]PK 11195 from rat heart peripheral-type benzodiazepine receptor at 10^-5 M; procedure, shortened: as §1
[16] = system: Rattus norvegicus; experiment: Anticonvulsant activity in pilocarpine-induced status epilepticus Sprague-Dawley rat model at 30 mg/kg, ip after 1 hr during post stage 3 seizure; assay type: functional, organism-based
Procedure, shortened: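 Rats given pilocarpine 50 mg/kg ip and observed to first convulsive seizure (Racine stage 3–5, time zero); test drug then given ip in 0.5% methylcellulose. Efficacy = halting further stage 3–5 convulsive seizures; scored protected/tested, time after first stage 3 seizure.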

[17] = species: Rattus norvegicus; experiment: Displacement of [3H]alpha,beta-MeATP from rat urinary bladder P2X receptor at 10^-5 M; procedure, shortened: as §2
[18] = target: Sodium-dependent noradrenaline transporter (Homo sapiens) (UniProt P23975); experiment: Displacement of [3H]nisoxentine from human recombinant norepinephrine transporter expressed in CHO cells at 10^-5 M; assay type: cell-based; procedure, shortened: as §2
[19] = target: Type-2 angiotensin II receptor (Homo sapiens) (UniProt P50052); experiment: Displacement of [125I]CGP42112A from human recombinant AT2 receptor expressed in HEK293 cells at 10^-5 M; assay type: cell-based; procedure, shortened: as §1
[20] = target: Neuromedin-K receptor (Homo sapiens) (UniProt P29371); experiment: Displacement of [3H]SR142801 from human recombinant NK3 receptor expressed in CHO cells at 10^-5 M; assay type: cell-based; procedure, shortened: as §2
[21] = target: Galanin receptor type 1 (Homo sapiens) (UniProt P47211); experiment: Displacement of [125I]galanin from human recombinant GAL1 receptor expressed in HEK293 cells at 10^-5 M; assay type: cell-based; procedure, shortened: as §1
[22] = target: Somatostatin receptor (Mus musculus) (UniProt P30935+O08858+P30875+P30873+P49660); experiment: Displacement of [125I]Tyr11-somatostatin-14 from somatostatin receptor in mouse AtT20 cells at 10^-5 M; assay type: cell-based; procedure, shortened: as §1
[23] = species: Rattus norvegicus; experiment: Displacement of [[…]]batrachotoxin from rat cerebral cortex Sodium channel site 2 at 10^-5 M; assay type: tissue-based
[24] = system: Mus musculus; experiment: Anticonvulsant activity in mouse assessed as protection against subcutaneous pentylenetetrazol-induced seizures at 30 mg/kg, ip measured after 0.5 hrs; assay type: functional, organism-based
Procedure, shortened: (§3)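 Mice dosed ip as 0.5% methylcellulose suspension; pentylenetetrazole 85 mg/kg in 0.9% NaCl injected subcutaneously into posterior midline, animals watched at least 30 min. Protection = no threshold seizure (single clonic spasm episode lasting ≥5 s); scored protected/tested.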

[25] = target: Prostaglandin E2 receptor EP2 subtype (Homo sapiens) (UniProt P43116); experiment: Displacement of [3H]PGE2 from human recombinant prostanoid EP2 receptor expressed in HEK293 cells at 10^-5 M; assay type: cell-based; procedure, shortened: as §1
[26] = system: Mus musculus; experiment: Anticonvulsant activity in mouse assessed as protection against subcutaneous pentylenetetrazol-induced seizures at 30 mg/kg, ip measured after 4 hrs; assay type: functional, organism-based; procedure, shortened: as §3
[27] = target: 5-hydroxytryptamine receptor 5A (Homo sapiens) (UniProt P47898); experiment: Displacement of [3H]LSD from human recombinant 5-HT5A receptor expressed in HEK293 cells at 10^-5 M; assay type: cell-based; procedure, shortened: as §1
[28] = target: C-X-C chemokine receptor type 2 (Homo sapiens) (UniProt P25025); experiment: Displacement of [125I]IL-8 from human recombinant CXCR2 receptor expressed in HEK293 cells at 10^-5 M; assay type: cell-based; procedure, shortened: as §1
[29] = target: Cholecystokinin receptor type A (Homo sapiens) (UniProt P32238); experiment: Displacement of [125I]CCK-8s from human recombinant CCK-A receptor expressed in CHO cells at 10^-5 M; assay type: cell-based; procedure, shortened: as §1
[30] = target: Sodium-dependent serotonin transporter (Homo sapiens) (UniProt P31645); experiment: Displacement of [3H]imipramine from human recombinant 5-HT transporter expressed in CHO cells at 10^-5 M; assay type: cell-based; procedure, shortened: as §2
[31] = target: 5-hydroxytryptamine receptor 1A (Homo sapiens) (UniProt P08908); experiment: Displacement of [3H]8-OHDPAT from human recombinant 5-HT1A receptor expressed in HEK293 cells at 10^-5 M; assay type: cell-based; procedure, shortened: as §1

C-X-C chemokine receptor type 2 (Homo sapiens), sequence (P25025 whole entry): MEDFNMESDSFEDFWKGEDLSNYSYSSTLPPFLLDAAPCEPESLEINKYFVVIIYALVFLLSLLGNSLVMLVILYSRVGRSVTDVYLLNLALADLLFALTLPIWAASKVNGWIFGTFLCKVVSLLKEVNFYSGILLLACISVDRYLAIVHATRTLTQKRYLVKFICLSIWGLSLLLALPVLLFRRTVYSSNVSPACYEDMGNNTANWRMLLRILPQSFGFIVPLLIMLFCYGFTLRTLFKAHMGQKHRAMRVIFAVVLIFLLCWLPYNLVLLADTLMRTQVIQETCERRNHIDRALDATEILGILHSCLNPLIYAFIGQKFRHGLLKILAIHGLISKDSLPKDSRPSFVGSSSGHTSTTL
Cholecystokinin receptor type A (Homo sapiens), sequence (P32238 whole entry): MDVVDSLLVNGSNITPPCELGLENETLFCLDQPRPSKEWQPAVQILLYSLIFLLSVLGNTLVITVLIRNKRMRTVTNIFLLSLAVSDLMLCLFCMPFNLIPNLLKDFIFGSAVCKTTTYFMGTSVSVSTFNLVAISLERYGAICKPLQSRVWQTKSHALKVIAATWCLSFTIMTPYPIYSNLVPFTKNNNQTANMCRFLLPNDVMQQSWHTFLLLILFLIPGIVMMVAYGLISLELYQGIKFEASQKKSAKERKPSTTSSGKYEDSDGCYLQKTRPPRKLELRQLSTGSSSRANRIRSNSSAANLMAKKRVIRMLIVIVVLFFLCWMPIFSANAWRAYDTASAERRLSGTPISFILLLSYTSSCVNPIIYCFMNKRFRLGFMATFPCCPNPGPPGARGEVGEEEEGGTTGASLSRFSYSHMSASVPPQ
Muscarinic acetylcholine receptor M1 (Homo sapiens), sequence (P11229 whole entry): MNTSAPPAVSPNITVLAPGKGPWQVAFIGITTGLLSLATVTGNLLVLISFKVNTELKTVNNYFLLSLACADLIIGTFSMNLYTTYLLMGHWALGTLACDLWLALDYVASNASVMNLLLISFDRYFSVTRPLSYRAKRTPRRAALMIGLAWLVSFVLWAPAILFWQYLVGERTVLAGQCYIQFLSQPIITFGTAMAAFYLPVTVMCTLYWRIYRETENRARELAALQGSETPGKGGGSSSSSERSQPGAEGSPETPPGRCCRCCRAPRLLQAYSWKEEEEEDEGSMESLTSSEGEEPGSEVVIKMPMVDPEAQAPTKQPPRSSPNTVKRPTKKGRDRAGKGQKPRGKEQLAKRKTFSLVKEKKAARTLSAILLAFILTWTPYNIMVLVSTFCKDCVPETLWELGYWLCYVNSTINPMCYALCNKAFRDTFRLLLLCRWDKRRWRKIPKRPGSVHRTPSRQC
5-hydroxytryptamine receptor 5A (Homo sapiens), sequence (P47898 whole entry): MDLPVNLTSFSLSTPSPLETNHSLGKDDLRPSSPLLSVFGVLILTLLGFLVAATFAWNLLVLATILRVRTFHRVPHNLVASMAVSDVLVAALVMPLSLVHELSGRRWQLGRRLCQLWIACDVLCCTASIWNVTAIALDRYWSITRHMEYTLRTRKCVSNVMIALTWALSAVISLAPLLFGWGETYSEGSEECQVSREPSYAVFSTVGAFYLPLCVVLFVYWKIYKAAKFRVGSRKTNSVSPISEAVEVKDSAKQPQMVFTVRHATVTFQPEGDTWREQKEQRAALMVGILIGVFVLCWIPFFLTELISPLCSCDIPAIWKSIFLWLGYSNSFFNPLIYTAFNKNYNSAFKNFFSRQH
Nociceptin receptor (Homo sapiens), sequence (P41146 whole entry): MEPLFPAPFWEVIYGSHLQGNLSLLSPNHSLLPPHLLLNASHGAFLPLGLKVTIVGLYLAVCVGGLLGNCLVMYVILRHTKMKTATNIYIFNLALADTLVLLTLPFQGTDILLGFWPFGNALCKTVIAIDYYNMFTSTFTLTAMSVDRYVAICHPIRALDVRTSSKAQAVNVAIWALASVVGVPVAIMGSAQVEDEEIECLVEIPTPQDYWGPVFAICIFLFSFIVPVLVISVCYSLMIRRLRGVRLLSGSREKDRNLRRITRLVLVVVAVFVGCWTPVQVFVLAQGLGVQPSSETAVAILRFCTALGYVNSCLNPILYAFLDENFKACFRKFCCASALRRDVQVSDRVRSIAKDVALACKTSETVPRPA
D(2) dopamine receptor (Homo sapiens), sequence (P14416 whole entry): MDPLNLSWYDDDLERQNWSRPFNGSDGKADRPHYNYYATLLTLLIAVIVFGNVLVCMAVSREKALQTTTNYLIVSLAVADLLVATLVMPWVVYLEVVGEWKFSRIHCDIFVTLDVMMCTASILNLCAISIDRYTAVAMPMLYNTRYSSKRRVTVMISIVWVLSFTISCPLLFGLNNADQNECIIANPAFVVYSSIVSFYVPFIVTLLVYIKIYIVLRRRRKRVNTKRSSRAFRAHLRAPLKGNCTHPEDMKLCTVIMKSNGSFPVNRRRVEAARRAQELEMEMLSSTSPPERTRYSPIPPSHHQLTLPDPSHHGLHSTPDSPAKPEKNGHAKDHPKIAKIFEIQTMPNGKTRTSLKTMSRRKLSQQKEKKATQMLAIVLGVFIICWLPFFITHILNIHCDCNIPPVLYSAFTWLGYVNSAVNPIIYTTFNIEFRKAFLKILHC
Histamine H1 receptor (Homo sapiens), sequence (P35367 whole entry): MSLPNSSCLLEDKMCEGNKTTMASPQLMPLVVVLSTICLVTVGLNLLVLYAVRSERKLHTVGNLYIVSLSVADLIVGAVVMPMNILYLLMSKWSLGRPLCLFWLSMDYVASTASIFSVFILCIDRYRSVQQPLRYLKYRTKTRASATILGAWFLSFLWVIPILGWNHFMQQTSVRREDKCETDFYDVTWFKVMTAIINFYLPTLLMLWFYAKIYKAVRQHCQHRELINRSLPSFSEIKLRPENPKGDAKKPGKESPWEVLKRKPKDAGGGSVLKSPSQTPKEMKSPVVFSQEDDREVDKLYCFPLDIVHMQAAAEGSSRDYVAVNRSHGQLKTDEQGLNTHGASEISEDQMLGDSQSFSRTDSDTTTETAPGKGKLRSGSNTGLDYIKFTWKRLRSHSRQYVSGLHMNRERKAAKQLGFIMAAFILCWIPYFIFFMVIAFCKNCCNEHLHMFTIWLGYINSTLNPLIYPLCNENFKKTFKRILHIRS
Sodium-dependent noradrenaline transporter (Homo sapiens), sequence (P23975 whole entry): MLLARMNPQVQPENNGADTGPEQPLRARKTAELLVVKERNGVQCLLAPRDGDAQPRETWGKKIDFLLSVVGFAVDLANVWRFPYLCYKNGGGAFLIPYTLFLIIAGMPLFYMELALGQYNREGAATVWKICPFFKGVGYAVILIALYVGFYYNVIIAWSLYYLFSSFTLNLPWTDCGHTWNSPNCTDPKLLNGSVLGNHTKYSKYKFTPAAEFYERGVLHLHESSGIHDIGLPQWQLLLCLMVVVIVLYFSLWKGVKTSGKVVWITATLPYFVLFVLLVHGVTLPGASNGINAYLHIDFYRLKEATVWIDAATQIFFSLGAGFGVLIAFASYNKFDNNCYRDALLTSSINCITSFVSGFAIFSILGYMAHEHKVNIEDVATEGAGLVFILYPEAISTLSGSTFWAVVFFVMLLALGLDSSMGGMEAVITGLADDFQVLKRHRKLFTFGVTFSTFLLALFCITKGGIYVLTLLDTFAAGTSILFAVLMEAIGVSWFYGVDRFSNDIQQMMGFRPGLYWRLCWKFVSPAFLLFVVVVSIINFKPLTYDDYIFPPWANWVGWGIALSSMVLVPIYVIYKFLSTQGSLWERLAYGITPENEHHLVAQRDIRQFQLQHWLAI
Type-2 angiotensin II receptor (Homo sapiens), sequence (P50052 whole entry): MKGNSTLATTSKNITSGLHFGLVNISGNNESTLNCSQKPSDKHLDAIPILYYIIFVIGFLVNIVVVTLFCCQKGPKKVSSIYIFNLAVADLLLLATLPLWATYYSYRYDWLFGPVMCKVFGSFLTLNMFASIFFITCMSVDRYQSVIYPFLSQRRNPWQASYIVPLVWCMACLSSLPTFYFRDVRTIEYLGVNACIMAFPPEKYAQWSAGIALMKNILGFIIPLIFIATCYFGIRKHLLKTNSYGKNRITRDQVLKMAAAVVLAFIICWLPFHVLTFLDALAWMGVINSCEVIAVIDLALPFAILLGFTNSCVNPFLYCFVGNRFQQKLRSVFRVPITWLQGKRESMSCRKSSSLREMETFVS
5-hydroxytryptamine receptor 2B, sequence (P41595 whole entry): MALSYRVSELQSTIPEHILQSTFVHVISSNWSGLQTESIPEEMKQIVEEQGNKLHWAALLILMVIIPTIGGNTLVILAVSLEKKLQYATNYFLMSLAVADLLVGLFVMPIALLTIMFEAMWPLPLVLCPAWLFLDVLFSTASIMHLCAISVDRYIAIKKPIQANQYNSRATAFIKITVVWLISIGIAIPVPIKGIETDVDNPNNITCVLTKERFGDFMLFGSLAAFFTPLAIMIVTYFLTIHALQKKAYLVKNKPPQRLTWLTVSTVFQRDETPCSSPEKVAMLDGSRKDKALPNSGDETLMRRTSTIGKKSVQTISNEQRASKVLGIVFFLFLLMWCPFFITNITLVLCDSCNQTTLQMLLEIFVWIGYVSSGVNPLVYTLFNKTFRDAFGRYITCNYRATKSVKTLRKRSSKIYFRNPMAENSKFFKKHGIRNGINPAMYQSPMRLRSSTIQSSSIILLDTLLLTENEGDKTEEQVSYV
D(4) dopamine receptor (Homo sapiens), sequence (P21917 whole entry): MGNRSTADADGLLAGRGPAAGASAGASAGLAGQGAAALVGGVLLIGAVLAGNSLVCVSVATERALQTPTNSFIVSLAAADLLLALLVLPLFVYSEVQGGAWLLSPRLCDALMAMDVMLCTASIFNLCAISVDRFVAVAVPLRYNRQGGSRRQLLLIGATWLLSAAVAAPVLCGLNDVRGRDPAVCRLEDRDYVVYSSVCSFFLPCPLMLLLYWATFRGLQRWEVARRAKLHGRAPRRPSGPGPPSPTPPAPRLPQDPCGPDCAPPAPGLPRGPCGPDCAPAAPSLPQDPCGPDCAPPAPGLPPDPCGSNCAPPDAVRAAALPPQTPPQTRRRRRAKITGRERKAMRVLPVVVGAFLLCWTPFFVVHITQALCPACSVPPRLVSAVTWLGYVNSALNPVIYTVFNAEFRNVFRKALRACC

Row | SMILES | inhibition [1] | inhibition [2] | inhibition [3] | inhibition [4] | inhibition [5] | inhibition [6] | inhibition [7] | inhibition [8] | inhibition [9] | inhibition [10] | inhibition [11] | Activity [12] | inhibition [13] | inhibition [14] | inhibition [15] | Activity [16] | inhibition [17] | inhibition [18] | inhibition [19] | inhibition [20] | other results
1 | Cc1cccc(C)c1OCCOCCN[C@H](C)CO | 8.6% | 22.7% | -0.8% | -7.6% | 89.4% | 40.9% | 24.5% | 4.8% | 12% | 6% | 1.5% | Active | 9.4% | 9.6% | -3.9% | inactive | 3.5% | 52.6% | 6.4% | 8% | inhibition [21]: -0.7%; inhibition [22]: -5.5%; inhibition [23]: 54.9%; Activity [24]: inactive; inhibition [25]: 3.4%; Activity [26]: inactive; inhibition [27]: 4.2%; inhibition [28]: 2.9%; inhibition [29]: -3.6%; inhibition [30]: 96.5%; inhibition [31]: 70.6%
2 | Cc1cccc(C)c1OCCOCCN[C@@H](C)CO | 5.7% | 14.1% | -4% | 4.6% | 78.8% | 35.8% | 16.2% | 11.1% | 14.7% | 22.8% | 0.2% | Active | 9.4% | 5.8% | -6.7% | inactive | 4.8% | 34.5% | 11.7% | 15% | inhibition [21]: -0.4%; inhibition [22]: -2%; inhibition [23]: 79%; Activity [24]: inactive; inhibition [25]: 11.2%; Activity [26]: inactive; inhibition [27]: 10.7%; inhibition [28]: 2.7%; inhibition [29]: 2.2%; inhibition [30]: 91.4%; inhibition [31]: 63.9%
